In ChEMBL document CHEMBL1154187, “Synthesis and biological evaluation of 2-heteroarylthioalkanoic acid analogues of clofibric acid as peroxisome proliferator-activated receptor alpha agonists” (J Med Chem, 2009):
Calls of active or inactive are those of the source. The rule behind the calls is not given here.

Experiments:
Format in all cases: functional, cell-based
[1] = target: T1, Peroxisome proliferator-activated receptor alpha (Homo sapiens) (UniProt Q07869); assay: Agonist activity at human PPARalpha expressed in HEK293 cells assessed as receptor transactivation at 150 uM by luciferase reporter gene assay relative to control
T1 sequence (whole entry): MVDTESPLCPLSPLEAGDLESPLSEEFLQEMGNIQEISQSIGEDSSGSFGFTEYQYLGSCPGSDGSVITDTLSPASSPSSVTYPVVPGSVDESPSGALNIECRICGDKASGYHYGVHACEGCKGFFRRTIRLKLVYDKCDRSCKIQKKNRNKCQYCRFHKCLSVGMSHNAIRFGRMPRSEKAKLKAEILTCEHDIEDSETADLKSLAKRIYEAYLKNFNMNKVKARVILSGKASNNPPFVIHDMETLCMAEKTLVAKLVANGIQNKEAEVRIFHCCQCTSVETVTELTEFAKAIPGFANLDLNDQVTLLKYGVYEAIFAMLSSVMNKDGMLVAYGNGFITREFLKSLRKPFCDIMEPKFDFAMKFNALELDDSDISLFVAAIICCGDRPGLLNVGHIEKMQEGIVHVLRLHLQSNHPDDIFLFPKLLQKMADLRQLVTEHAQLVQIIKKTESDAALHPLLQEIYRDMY
Summary of the method: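 Cells co-transfected by calcium phosphate with human PPARα expression plasmid, luciferase reporter and renilla in serum-free medium. Ligand in DMSO (≤0.1% v/v final) added 6 h post-transfection at 150 μM. Luciferase normalized to renilla, expressed as fold activation over untreated cells; at least three separate experiments, mean ± SEM.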

[2] = target: T2, Peroxisome proliferator-activated receptor alpha (Homo sapiens, UniProt Q07869); assay: Agonist activity at human PPARalpha expressed in HEK293 cells assessed as receptor transactivation at by luciferase reporter gene assay
T2 sequence (Q07869 whole entry): T1 sequence (whole entry)
Summary of the method: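 Human PPARα reporter-gene transactivation: calcium phosphate co-transfection of receptor plasmid, luciferase reporter and renilla. Ligand in DMSO (≤0.1% v/v final) added 6 h after transfection at five concentrations, 1 to 150 μM. At least three separate experiments, ± SEM.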

[3] = target: T1, Peroxisome proliferator-activated receptor alpha (Homo sapiens); assay: Agonist activity at PPARalpha in human HepG2 cells assessed as increase in CPT1A mRNA expression at 150 uM after 48 hrs by RTqPCR relative to untreated control
Summary of the method: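 HepG2 grown in DMEM + 10% FBS, 37 °C, 5% CO2; 1×10^6 cells seeded in six-well dishes, grown 24 h, then given ligand at 150 μM or DMSO vehicle for 48 h. Total RNA by TRIzol; SYBR Green RTqPCR, primers 150 nM final, 60 ng cDNA, 40 cycles. CPT1A normalized to cyclophilin and to vehicle-treated cells; mean ± SEM of four determinations in duplicate.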

Structure (SMILES)	fold change (FC) [1]	EC50 [2] [µM]	Activity [3]	Activity [1]	fold change (FC) [3]
CC(C)(Sc1nc2ccc(C#N)cc2s1)C(=O)O				inactive	
CC(Sc1nc2cc(C#N)ccc2s1)C(=O)O (racemic)				inactive	
CC(C)(Sc1nc2ccccc2s1)C(=O)O				inactive	
CCCCCCC(Sc1nc2cc(Cl)ccc2s1)C(=O)O (racemic)				inactive	
CCOc1ccc2nc(SC(C)(C)C(=O)O)sc2c1	3.3	69.3			
CC(C)(Sc1nc2cc(C(F)(F)F)ccc2s1)C(=O)O				inactive	
CC(Sc1nc2cc(Cl)ccc2s1)C(=O)O (racemic)	3.4	62.5			
CC(C)(Sc1cccs1)C(=O)O				inactive	
CC(Sc1nc2ccc(Br)cc2s1)C(=O)O (racemic)	1.9	84.3			
CC(C)(Oc1ccc(Cl)cc1)C(=O)O	1.6				2
CC(C)(Sc1ccccn1)C(=O)O				inactive	
C[C@@H](Sc1nc2cc(Cl)ccc2s1)C(=O)O	4.5	73.5			

More lines, in order of falling EC50 [2], values ahead:

fold change (FC) [1]	EC50 [2] [µM]	Activity [3]	Activity [1]	fold change (FC) [3]	Structure (SMILES)
2.3	57.3				COc1ccc2sc(S[C@H](C)C(=O)O)nc2c1
2.6	55.9				C[C@H](Sc1nc2cc(Cl)ccc2s1)C(=O)O
1.9	46.3				CC(C)(Sc1nc2cc(C#N)ccc2s1)C(=O)O
2	45.8				COc1ccc2sc(SC(C)(C)C(=O)O)nc2c1
2.6	45.8				CC(C)(Sc1nc2ccc(Br)cc2s1)C(=O)O
1.7	38.9				CC(C)(Sc1nc2ccc(Cl)cc2s1)C(=O)O
1.7	36.1				CC(C)(Sc1nc2ccc(C(F)(F)F)cc2s1)C(=O)O
1.6	35.9				CC(C)(Sc1nc2cc(Cl)ccc2s1)C(=O)O
2.9	33.3				COc1ccc2sc(SC(C)C(=O)O)nc2c1 (racemic)
4.7	14.8				CCCC(Sc1nc2ccc(OCC)cc2s1)C(=O)O (racemic)
1.6	14.3				O=C(O)C(Sc1nc2cc(Cl)ccc2s1)c1ccccc1 (racemic)
2.6	9.8				CCOc1ccc2nc(SC(C)C(=O)O)sc2c1 (racemic)
2.7	9.3				CCCC(Sc1nc2cc(Cl)ccc2s1)C(=O)O (racemic)
3.2	9.3				CC(Sc1nc2cc(Br)ccc2s1)C(=O)O (racemic)
4.5	2.5	Active			CC(C)(Sc1nc2cc(Br)ccc2s1)C(=O)O
2.9	1.9	Active			COc1ccc2sc(S[C@@H](C)C(=O)O)nc2c1
2.8	1.8			2	CC(C)(Sc1ccc(Cl)s1)C(=O)O
